Results: ChEMBL document CHEMBL2321777, “Selective mGAT2 (BGT-1) GABA uptake inhibitors: design, synthesis, and pharmacological characterization” (J Med Chem, 2013)
pIC50: −log10 of the molar value.

Assays:
[1] = biological target: T1, GABA transporter 3 (Mus musculus, UniProt P31649); experiment: Inhibition of [3H]GABA uptake at mouse GAT3 expressed in HEK293 cells after 3 mins by scintillation counting analysis; assay type: cell-based; settings: for pIC50: read-out: IC50
T1 sequence (P31649 whole entry): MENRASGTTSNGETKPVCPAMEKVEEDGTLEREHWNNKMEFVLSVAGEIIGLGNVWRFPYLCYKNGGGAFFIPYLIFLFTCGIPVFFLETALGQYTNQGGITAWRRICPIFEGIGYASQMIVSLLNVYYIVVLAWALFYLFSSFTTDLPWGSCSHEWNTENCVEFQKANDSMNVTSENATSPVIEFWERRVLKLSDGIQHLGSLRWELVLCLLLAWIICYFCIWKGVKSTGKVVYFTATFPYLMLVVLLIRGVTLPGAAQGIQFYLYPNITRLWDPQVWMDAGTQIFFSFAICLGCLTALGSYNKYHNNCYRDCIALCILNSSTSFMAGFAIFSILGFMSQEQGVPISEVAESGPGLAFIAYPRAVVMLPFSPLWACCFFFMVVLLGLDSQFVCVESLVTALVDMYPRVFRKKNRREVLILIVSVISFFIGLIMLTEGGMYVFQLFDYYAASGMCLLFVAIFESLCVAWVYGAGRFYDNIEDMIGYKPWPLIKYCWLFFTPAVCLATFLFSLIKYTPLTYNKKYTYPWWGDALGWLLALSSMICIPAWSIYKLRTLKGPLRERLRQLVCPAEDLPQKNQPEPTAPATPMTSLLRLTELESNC
Outline: (§1)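 Uptake measured in primary mouse cortical astrocyte or neuron cultures, or in cells stably overexpressing the respective recombinant mGAT. Cells were incubated at 37 °C in phosphate-buffered saline with [3H]GABA (1 μCi/mL), 1 μM GABA and increasing inhibitor concentrations. After 3 min, uptake was stopped by automated washing. Cells were solubilized in scintillant, radioactivity was counted, and inhibition curves were analyzed.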

[2] = biological target: T2, GABA transporter 4 (Mus musculus, UniProt P31650); experiment: Inhibition of [3H]GABA uptake at mouse GAT4 expressed in HEK293 cells after 3 mins by scintillation counting analysis; assay type: cell-based; settings: for pIC50: read-out: IC50; outline: as §1
T2 sequence (P31650 whole entry): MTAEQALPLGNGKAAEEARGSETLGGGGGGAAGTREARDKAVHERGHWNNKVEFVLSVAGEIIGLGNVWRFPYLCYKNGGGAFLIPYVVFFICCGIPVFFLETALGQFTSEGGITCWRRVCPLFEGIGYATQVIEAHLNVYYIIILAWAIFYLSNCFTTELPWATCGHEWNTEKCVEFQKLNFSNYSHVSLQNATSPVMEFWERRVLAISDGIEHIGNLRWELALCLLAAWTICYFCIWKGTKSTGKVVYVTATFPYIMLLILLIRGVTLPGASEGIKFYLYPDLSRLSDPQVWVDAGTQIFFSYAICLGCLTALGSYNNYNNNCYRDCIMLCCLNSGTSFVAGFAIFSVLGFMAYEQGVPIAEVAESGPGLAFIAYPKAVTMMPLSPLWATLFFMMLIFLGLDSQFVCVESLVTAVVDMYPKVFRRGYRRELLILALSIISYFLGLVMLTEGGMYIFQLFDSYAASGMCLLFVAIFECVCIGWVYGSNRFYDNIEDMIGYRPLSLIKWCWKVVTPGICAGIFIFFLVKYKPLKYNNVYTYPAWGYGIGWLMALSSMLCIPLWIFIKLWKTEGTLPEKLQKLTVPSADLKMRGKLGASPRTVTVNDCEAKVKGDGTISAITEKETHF

[3] = biological target: GABA transporter (Mus musculus); experiment: Inhibition of [3H]GABA uptake in mouse neurons after 3 mins by scintillation counting analysis
[4] = biological target: T3, GABA transporter 2 (Mus musculus, UniProt P31651); experiment: Inhibition of [3H]GABA uptake at mouse GAT2 expressed in HEK293 cells after 3 mins by scintillation counting analysis; assay type: cell-based; outline: as §1
T3 sequence (P31651 whole entry): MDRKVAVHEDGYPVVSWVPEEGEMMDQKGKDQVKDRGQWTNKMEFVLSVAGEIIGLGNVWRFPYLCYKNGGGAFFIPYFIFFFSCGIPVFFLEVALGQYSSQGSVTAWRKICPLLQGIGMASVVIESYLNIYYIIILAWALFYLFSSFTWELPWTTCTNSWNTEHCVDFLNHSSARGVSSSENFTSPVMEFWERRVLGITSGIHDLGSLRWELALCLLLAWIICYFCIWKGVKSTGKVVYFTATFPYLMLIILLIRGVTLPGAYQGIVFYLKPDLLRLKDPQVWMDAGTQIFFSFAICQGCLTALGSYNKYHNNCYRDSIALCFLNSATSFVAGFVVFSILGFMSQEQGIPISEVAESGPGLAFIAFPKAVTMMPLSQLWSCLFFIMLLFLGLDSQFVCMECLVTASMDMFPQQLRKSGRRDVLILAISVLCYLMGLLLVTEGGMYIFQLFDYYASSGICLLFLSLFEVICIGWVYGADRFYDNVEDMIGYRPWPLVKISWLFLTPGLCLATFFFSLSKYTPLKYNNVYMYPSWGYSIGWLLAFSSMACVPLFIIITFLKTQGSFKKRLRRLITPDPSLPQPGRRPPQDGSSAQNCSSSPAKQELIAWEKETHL

[5] = biological target: GABA transporter (Mus musculus); experiment: Inhibition of [3H]GABA uptake in mouse astrocytes after 3 mins by scintillation counting analysis
[6] = biological target: Sodium- and chloride-dependent GABA transporter 1 (Mus musculus, UniProt P31648); experiment: Inhibition of [3H]GABA uptake at mouse GAT1 expressed in HEK293 cells after 3 mins by scintillation counting analysis; assay type: cell-based; outline: as §1
[7] = tested on: Mus musculus; experiment: Anticonvulsant activity in ip dosed audiogenic seizure susceptible Frings mouse model after 15 mins; assay type: functional
[8] = tested on: Mus musculus; experiment: Anticonvulsant activity in ip dosed audiogenic seizure susceptible Frings mouse model after 60 mins; assay type: functional; settings: 1 h

SMILES	pIC50 [1]	pIC50 [2]	pIC50 [3]	pIC50 [4]	pIC50 [5]	pIC50 [6]	IC50 ([2]; read-out: pIC50 (converted))	ED50 [7]	IC50 ([1]; read-out: pIC50 (converted))	ED50 [8]
CNC1CCCc2onc(O)c21 (centres undefined)	< 2.52	< 2.52	3.39	< 2.52	4.32	3.35	–	–	–	–
Cc1ccsc1C(=CCCN(C)C1CCCc2o[nH]c(=O)c21)c1sccc1C (centres undefined)	< 3.52	< 3.52	–	–	–	5.15	–	–	–	–
Cc1ccsc1C(=CCCN(C)C1C2C=CC(C2)C1C(=O)O)c1sccc1C (centres undefined)	< 3.52	< 3.52	–	3.84	–	4.40	–	–	–	–
Cc1ccsc1C(=CCCN(C)C1CCC=C1C(=O)O)c1sccc1C (centres undefined)	< 3.52	< 3.52	–	4.30	–	4.77	–	–	–	–
Cc1ccsc1C(=CCCN(C)C1CCCC=C1C(=O)O)c1sccc1C (centres undefined)	< 3.52	3.54	–	4.35	–	3.51	3470 µM	20.4 mg/kg	–	–
CNC1C2C=CC(C2)C1C(=O)O (centres undefined)	< 3.30	< 3.30	–	–	–	< 3.30	–	–	–	–
CNC1CCCC=C1C(=O)O (centres undefined)	< 3.00	< 3.00	–	–	–	3.37	–	–	–	–
Cc1ccsc1C(=CCCN(C)[C@@H]1CCCC[C@@H]1C(=O)O)c1sccc1C (relative stereo)	3.55	< 3.52	–	4.30	–	< 3.52	–	–	3550 µM	–
CN[C@@H]1CCCC[C@H]1C(=O)O (relative stereo)	< 2.52	< 2.52	< 3.52	< 2.52	< 3.52	< 2.52	–	–	–	–
CN[C@H]1CCCC[C@H]1C(=O)O (relative stereo)	< 2.52	< 2.52	< 3.52	< 2.52	< 3.52	< 2.52	–	–	–	–
Cc1ccsc1C(=CCCN(C)[C@H]1CCCC[C@@H]1C(=O)O)c1sccc1C (relative stereo)	< 3.52	< 3.52	–	4.44	–	3.56	–	–	–	–
Cc1ccsc1C(=CCCN1CCC[C@@H](C(=O)O)C1)c1sccc1C [TIAGABINE]	< 3.52	3.10	–	–	–	6.10	–	–	–	1.1 mg/kg
